Test results as given in ChEMBL document CHEMBL5154683, “A 5-FU Precursor Designed to Evade Anabolic and Catabolic Drug Pathways and Activated by Pd Chemistry In Vitro and In Vivo” (J Med Chem, 2022).

Legend:
BXPC-3 = assay: Antiproliferative activity against human BxPC-3 cells assessed as reduction in cell viability measured after 5 days by PrestoBlue reagent based assay; assay type: functional; settings: BXPC-3, 120 h
How it was run: (§1)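 Cells in 10% FBS, 2 mM L-glutamine media at 37 °C, 5% CO₂ (HCT116 in McCoy's 5A, BxPC-3 in RPMI). Seeded at 3000 (HCT116) or 2500 (BxPC-3) cells/well and grown 48 h. Medium then replaced with drug-containing medium, 0.1% DMSO, for 5 d. PrestoBlue 10% v/v added for 1 h, fluorescence read ex 540/em 590 nm. Normalised to DMSO-only wells; sigmoidal variable-slope fit; n = 3.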

HCT-116 [1] = assay: Antiproliferative activity against human HCT-116 cells assessed as reduction in cell viability measured after 5 days by PrestoBlue reagent based assay; assay type: functional; settings: HCT-116, 120 h; how it was run: as §1
[2] = Prodrug conversion in human liver S9 fraction assessed as DH5FU metabolite formation at 1.6 mM incubated for 1 hr in presence of NADPH by 19F-NMR based analysis; assay type: ADME, subcellular; settings: s9, 1 h, 1600 µM
How it was run: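 Compound added as 150 mM stock in DMSO-d₆, preincubated 5 min at 37 °C with enzyme mixture, then NADPH added (1 mM) and incubated 1 h at 37 °C, 600 rpm; controls without NADPH and without enzymes. Stopped with EtOAc, dried under N₂, redissolved in DMSO-d₆, DH5FU detected by ¹⁹F NMR vs authentic sample.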

HCT-116 [3] = assay: Antiproliferative activity against human HCT-116 cells assessed as reduction in cell viability at 100 uM incubated for 5 days in presence of Pd-resins at 0.8 mg/ml by PrestoBlue dye based assay relative to control; assay type: functional; settings: time 5 day
How it was run: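 HCT116 seeded at 750 cells/well and grown 48 h. Medium then replaced with fresh medium with or without Pd resins (20–160 μg per well; 0.2–1.4 mg/mL). Compound added as 5 μL of a 2 mM stock in 2% DMSO/medium, incubated 5 d. PrestoBlue fluorescence read; values normalised to untreated cells within each resin dilution.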

Compound	EC50 (BXPC-3) [nM]	EC50 (HCT-116 [1]) [nM]	Drug metabolism [2]	Activity (HCT-116 [3]) [%]
O=c1[nH]cc(F)c(=O)[nH]1 [FLUOROURACIL]	140	500	Metabolite_Detected	
C#CCn1cc(F)c(=O)[nH]c1=O			Metabolite_Detected	14
